In ChEMBL document CHEMBL4052821, “Chemical Modification for Proteolytic Stabilization of the Selective αvβ3 Integrin RGDechi Peptide: in Vitro and in Vivo Activities on Malignant Melanoma Cells” (J Med Chem, 2017):
Calls of active or inactive are those of the source. The rule behind the calls is not given here. Where a SMILES comes first, the peptide text is derived from it.

Columns and labels:
[1] = tested on: WM266; assay: Antiadhesive activity in alphavbeta3 integrin overexpressing human WM266 cells assessed as inhibition of cell adhesion onto collagen 1 at 50 uM preincubated for 30 mins followed by cell seeding on collagen 1 by RTCA; format: functional, cell-based
Summary of the method: (§1)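 WM266 cells (4 × 10^4, RPMI/10% FBS) preincubated 30 min at 4 °C with peptide (50 μM) in adhesion buffer, then seeded on wells coated overnight at 4 °C with 10 μg/mL matrix and blocked with 1.5% BSA. Impedance cell index read every minute over 0–24 h. Adhesion rate taken as slope between two time points, expressed as % of untreated control.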

[2] = Antimigratory activity in alphavbeta3 integrin overexpressing human WM266 cells at 50 uM after 24 hrs by wound healing assay relative to control; format: functional
Summary of the method: (§2)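 Confluent WM266 monolayers scratched with a pipette tip, washed with PBS, then given medium containing peptide (50 μM). Phase-contrast images taken at 0, 24 and 48 h. Wound width expressed as % of the 0 h value. Three experiments in triplicate.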

[3] = tested on: WM266; assay: Antiinvasive activity in alphavbeta3 integrin overexpressing human WM266 cells at 50 uM after 18 hrs by Transwell assay relative to control; format: functional, cell-based
Summary of the method: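 Transwell inserts (8 μm) coated with ECL Cell Attachment. EDTA-detached WM266 cells (1 × 10^5, serum-free RPMI) with peptide (50 μM) in the upper chamber, 10% FBS RPMI below. Incubated 18 h at 37 °C. Invaded cells formalin-fixed, crystal violet stained and counted in four fields per chamber. Duplicate chambers.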

[4] = tested on: HeLa; assay: Antiadhesive activity in alphavbeta5 integrin overexpressing human HeLa cells assessed as inhibition of cell binding to anti-alphaVbeta5 antibody at 50 uM by RTCA cell index slope-based assay
[5] = (§3) Antiadhesive activity in alphavbeta3 integrin overexpressing human WM266 cells assessed as inhibition of cell adhesion onto fibronectin preincubated for 30 mins followed by cell seeding on fibronectin measured after 1 hr by crystal violet staining-based assay; format: functional
Summary of the method: (§4)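 Dose–response adhesion: WM266 cells preincubated with increasing peptide concentrations, then seeded on plates precoated with vitronectin or fibronectin (10 μg/mL). Adherent cells quantified after 1 h by crystal violet staining as % of untreated control. IC50 derived from this curve; means ± SE of three independent experiments in triplicate.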

[6] = tested on: WM266; assay: as §3; format: functional; summary of the method: as §4
[7] = target: Integrin alpha-V/beta-3 (Homo sapiens) (UniProt P05106+P06756); assay: Competitive binding affinity to alphavbeta3 integrin in human WM266 cells using NIR750-labeled compound at 1 nmole after 1 hr in presence of excess of unlabeled compound by DAPI staining-based confocal microscopic method; format: cell-based
Summary of the method: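 WM266 cells on coverslips incubated with 1 nmol NIR750-labelled peptide in DPBS/5% FBS for 1 h at 4 °C. For competition, cells were first preincubated 1 h at 4 °C with 1000-fold excess unlabelled parent. Cells fixed, DAPI-stained and immunostained for αvβ3, then imaged by confocal microscopy. Colocalization scored by Manders' coefficients.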

[8] = tested on: Serum; assay: Metabolic stability in human serum at 1 mg/ml after 48 hrs by RP-HPLC method; format: ADME, cell-free
Summary of the method: (§5)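 Peptide solution (1 mg/mL, 160 μL) mixed with 400 μL human serum at 37 °C. Aliquots taken at 1, 2, 4, 8, 24 and 48 h were quenched with 15% TFA and centrifuged. Supernatants analysed by LC–MS, following loss of the intact-peptide peak.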

[9] = (§6) Antiadhesive activity in alphavbeta3 integrin overexpressing human WM266 cells assessed as inhibition of cell binding to anti-alphaVbeta3 antibody at 50 uM after 1 hr by crystal violet staining-based assay relative to control; format: functional; details: WM266, 1 h
Summary of the method: (§7)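 Plates coated with anti-αvβ3 antibody LM609 (10 μg/mL). WM266 cells (1.5 × 10^4/well) incubated with peptide (50 μM) for 1 h. Nonadherent cells washed off, adherent cells measured by crystal violet optical density as % of untreated control. At least three independent experiments in duplicate.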

[10] = (§8) Antiadhesive activity in alphavbeta3 integrin overexpressing human WM266 cells assessed as inhibition of cell adhesion onto vitronectin at 50 uM preincubated for 30 mins followed by cell seeding on vitronectin by RTCA relative to control; format: functional; summary of the method: as §1
[11] = (§9) Antiadhesive activity in alphavbeta3 integrin overexpressing human WM266 cells assessed as inhibition of cell adhesion onto vitronectin preincubated for 30 mins followed by cell seeding on vitronectin measured after 1 hr by crystal violet staining-based assay; format: functional; summary of the method: as §4
[12] = tested on: WM266; assay: as §9; format: functional; summary of the method: as §4
[13] = In vivo tumor uptake in CD1 nu/nu athymic mouse xenografted with alphavbeta3 integrin overexpressing human WM266 cells using NIR750 labeled compound at 1 nmol, iv after 3 to 24 hrs by fluorescence molecular tomography; format: ADME, organism-based, Neoplasm
Summary of the method: (§10)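 Peptides conjugated to VivoTag-S 750 NHS ester. 10 × 10^6 WM266 cells implanted in the right flank of CD1 nu/nu mice, fed alfalfa-free chow. At about 0.5 cm3 tumour volume, 1 nmol conjugate given i.v. (3 mice/group) under isoflurane. Whole-body FMT imaging at 3, 5 and 24 h, reported as tumour ROI counts/energy. Tumours excised at 24 h for ex vivo FMT.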

[14] = Ex vivo tumor uptake in CD1 nu/nu athymic mouse xenografted with alphavbeta3 integrin overexpressing human WM266 cells using NIR750 labeled compound at 1 nmol, iv after 24 hrs by fluorescence molecular tomography; format: ADME, organism-based, Neoplasm; summary of the method: as §10
[15] = Antimigratory activity in alphavbeta3 integrin overexpressing human WM266 cells at 50 uM after 48 hrs by wound healing assay relative to control; format: functional; summary of the method: as §2
[16] = (§11) Antiadhesive activity in alphavbeta3 integrin overexpressing human WM266 cells assessed as inhibition of cell adhesion onto fibronectin at 50 uM preincubated for 30 mins followed by cell seeding on fibronectin by RTCA relative to control; format: functional; summary of the method: as §1
[17] = tested on: Serum; assay: Metabolic stability in human serum at 1 mg/ml after 3 to 24 hrs by RP-HPLC method; format: ADME, cell-free; summary of the method: as §5
[18] = tested on: WM266; assay: as §6; format: functional; summary of the method: as §7
[19] = tested on: WM266; assay: as §8; format: functional; summary of the method: as §1
[20] = tested on: WM266; assay: as §11; format: functional; summary of the method: as §1

Structure (SMILES)	inhibition [1]	Activity [2] [%]	Activity [3]	inhibition [4]	IC50 [5] [µM]	inhibition [6]	Activity [7]	Stability [8]	inhibition at 50 µM [9] [%]	inhibition at 50 µM [10] [%]	IC50 [11] [µM]	inhibition [12]	Drug uptake [13]	Drug uptake [14]	Activity [15] [%]	inhibition at 50 µM [16] [%]	Stability [17]	inhibition [18]	inhibition [19]	inhibition [20]
CSCC[C@H](NC(=O)CC[C@@H]1NC(=O)[C@H](CC(=O)O)NC(=O)CNC(=O)[C@H](CCCNC(=N)N)NC(=O)[C@H](CCCCN)NC1=O)C(=O)N[C@@H](CC(=O)O)C(=O)N[C@@H](CC(=O)O)C(=O)N1CCC[C@H]1C(=O)NCC(=O)N[C@@H](CCCNC(=N)N)C(=O)N[C@@H](CC(N)=O)C(=O)N1CCC[C@H]1C(=O)N[C@@H](Cc1cnc[nH]1)C(=O)N[C@@H](CCCCNC(N)=O)C(=O)NCC(=O)N1CCC[C@H]1CN[C@@H](C)C(=O)N[C@H](C(=O)O)[C@@H](C)O (HELM PEPTIDE1{M.D.D.P.G.R.N.P.H.[NC(=O)NCCCC[C@H](N[*:1])C(=O)[*:2]].G.[C[C@H](NC[C@@H]1CCCN1[*:1])C(=O)N[C@H](C(=O)O)[C@@H](C)O]}|PEPTIDE2{R.G.D.E.K}$PEPTIDE1,PEPTIDE2,1:R1-4:R3|PEPTIDE2,PEPTIDE2,1:R1-5:R2$$$V2.0)	inactive	54	Active	inactive	20.7	Dose-dependent effect	Active	Stable	40	55	5.2	Dose-dependent effect	Active	Active	33	33				
CSCC[C@H](NC(=O)CC[C@@H]1NC(=O)[C@H](CC(=O)O)NC(=O)CNC(=O)[C@H](CCCNC(=N)N)NC(=O)[C@H](CCCCN)NC1=O)C(=O)N[C@@H](CC(=O)O)C(=O)N[C@@H](CC(=O)O)C(=O)N1CCC[C@H]1C(=O)NCC(=O)N[C@@H](CCCNC(=N)N)C(=O)N[C@@H](CC(N)=O)C(=O)N1CCC[C@H]1C(=O)N[C@@H](Cc1cnc[nH]1)C(=O)N[C@@H](CCCCNC(N)=O)C(=O)NCC(=O)N1CCC[C@H]1C(=O)N[C@@H](C)C(=O)N[C@H](C(=O)O)[C@@H](C)O (HELM PEPTIDE1{M.D.D.P.G.R.N.P.H.[NC(=O)NCCCC[C@H](N[*:1])C(=O)[*:2]].G.P.A.T}|PEPTIDE2{R.G.D.E.K}$PEPTIDE1,PEPTIDE2,1:R1-4:R3|PEPTIDE2,PEPTIDE2,1:R1-5:R2$$$V2.0)		31	Active	inactive	53				40		25.5		Active		20		Unstable			
N=C(N)NCCC[C@@H]1NC(=O)CNC(=O)[C@H](CC(=O)O)NC(=O)[C@@H](Cc2ccccc2)NC(=O)[C@H](CCCCN)NC1=O			Active	Active														Active	Active	Active
